pEC50: −log10 of the molar value.
What was measured:
[1] = Plasma clearance in mouse at 3 mg/kg, iv and 10 mg/kg, po; type: ADME, organism-based
[2] = Volume of distribution at steady state in mouse at 3 mg/kg, iv and 10 mg/kg, po; type: ADME, organism-based; conditions: in vivo, read-out: Vdss
[3] = Cmax in mouse at 3 mg/kg, iv and 10 mg/kg, po; type: ADME, organism-based; conditions: in vivo
Cytochrome P450 1A2 [4] = target: T1, Cytochrome P450 1A2 (Homo sapiens, UniProt P05177); test: Inhibition of human CYP1A2; type: ADME
T1 sequence (P05177 whole entry): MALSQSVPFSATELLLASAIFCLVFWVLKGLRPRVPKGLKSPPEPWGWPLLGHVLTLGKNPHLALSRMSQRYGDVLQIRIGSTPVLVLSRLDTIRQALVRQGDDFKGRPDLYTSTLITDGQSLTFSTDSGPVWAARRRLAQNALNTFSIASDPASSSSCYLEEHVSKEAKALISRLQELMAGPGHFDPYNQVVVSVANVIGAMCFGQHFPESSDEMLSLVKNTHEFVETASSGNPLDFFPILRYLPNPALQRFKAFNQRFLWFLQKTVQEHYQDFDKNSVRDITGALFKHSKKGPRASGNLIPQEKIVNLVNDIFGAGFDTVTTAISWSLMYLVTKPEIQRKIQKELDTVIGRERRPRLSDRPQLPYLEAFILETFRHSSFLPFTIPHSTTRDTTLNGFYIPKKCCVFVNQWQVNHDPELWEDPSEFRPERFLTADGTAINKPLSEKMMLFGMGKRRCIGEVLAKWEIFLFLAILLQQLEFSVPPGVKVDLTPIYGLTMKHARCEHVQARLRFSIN

Cytochrome P450 2D6 [5] = target: T2, Cytochrome P450 2D6 (Homo sapiens, UniProt P10635); test: Inhibition of human CYP2D6; type: ADME
Cytochrome P450 2D6 [6] = target: T2, Cytochrome P450 2D6; test: Inhibition of human CYP2D6 at >100 uM; type: ADME
Cytochrome P450 2C9 = Cytochrome P450 2C9 (Homo sapiens, UniProt P11712); test: Inhibition of human CYP2C9; type: ADME
[7] = target: Nitric oxide synthase, inducible (Homo sapiens, UniProt P35228); test: Inhibition of human iNOS expressed in HEK293 cells assessed as inhibition of nitric oxide production after 18 hrs using 2,3-diaminonaphthalene by fluorescence assay; type: cell-based
Outline: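 HEK293 cells grown to ~70% confluence in DMEM/10% FBS with pen/strep, transiently transfected with 10 μg human or murine iNOS plasmid plus Fugene 6 for 4 h at 37 °C, 10% CO2. Cells replated at 5e5 cells/mL and dosed with compound at once; 1400W (100 μM final) as positive control. After 18 h, DAN (10 μg/mL final) in HCl (0.1 N final) added for 20 min at room temperature. Fluorescence read after NaOH (0.12 N final).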

Nitric oxide synthase 1 = Nitric oxide synthase 1 (Homo sapiens, UniProt P29475); test: Inhibition of human nNOS expressed in HEK293 cells assessed as inhibition ionomycin induced nitric oxide production incubated for 24 hrs measured after 18 hrs of ionomycin challenge using 2,3-diaminonaphthalene by fluorescence assay; type: cell-based
Outline: (§1)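 HEK293 cells transfected for 4 h at 37 °C with human nNOS (10 μg) or human eNOS (15 μg) plasmid (Fugene 6, 3:1). Cells replated at 5e5 cells/mL and dosed with compound at once; SEITU (100 μM final) as positive control. After 24 h, cells activated with A23187 (83 nM final) for eNOS or ionomycin (30 μM final) for nNOS. NO read 18 h later as nitrite-DAN fluorescence.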

Nitric oxide synthase 3 = target: T3, Nitric oxide synthase 3 (Homo sapiens, UniProt P29474); test: Inhibition of human eNOS expressed in HEK293 cells assessed as inhibition A23187 induced nitric oxide production incubated for 24 hrs measured after 18 hrs of […] challenge using 2,3-diaminonaphthalene by fluorescence assay; type: cell-based; outline: as §1
T3 sequence (P29474 whole entry): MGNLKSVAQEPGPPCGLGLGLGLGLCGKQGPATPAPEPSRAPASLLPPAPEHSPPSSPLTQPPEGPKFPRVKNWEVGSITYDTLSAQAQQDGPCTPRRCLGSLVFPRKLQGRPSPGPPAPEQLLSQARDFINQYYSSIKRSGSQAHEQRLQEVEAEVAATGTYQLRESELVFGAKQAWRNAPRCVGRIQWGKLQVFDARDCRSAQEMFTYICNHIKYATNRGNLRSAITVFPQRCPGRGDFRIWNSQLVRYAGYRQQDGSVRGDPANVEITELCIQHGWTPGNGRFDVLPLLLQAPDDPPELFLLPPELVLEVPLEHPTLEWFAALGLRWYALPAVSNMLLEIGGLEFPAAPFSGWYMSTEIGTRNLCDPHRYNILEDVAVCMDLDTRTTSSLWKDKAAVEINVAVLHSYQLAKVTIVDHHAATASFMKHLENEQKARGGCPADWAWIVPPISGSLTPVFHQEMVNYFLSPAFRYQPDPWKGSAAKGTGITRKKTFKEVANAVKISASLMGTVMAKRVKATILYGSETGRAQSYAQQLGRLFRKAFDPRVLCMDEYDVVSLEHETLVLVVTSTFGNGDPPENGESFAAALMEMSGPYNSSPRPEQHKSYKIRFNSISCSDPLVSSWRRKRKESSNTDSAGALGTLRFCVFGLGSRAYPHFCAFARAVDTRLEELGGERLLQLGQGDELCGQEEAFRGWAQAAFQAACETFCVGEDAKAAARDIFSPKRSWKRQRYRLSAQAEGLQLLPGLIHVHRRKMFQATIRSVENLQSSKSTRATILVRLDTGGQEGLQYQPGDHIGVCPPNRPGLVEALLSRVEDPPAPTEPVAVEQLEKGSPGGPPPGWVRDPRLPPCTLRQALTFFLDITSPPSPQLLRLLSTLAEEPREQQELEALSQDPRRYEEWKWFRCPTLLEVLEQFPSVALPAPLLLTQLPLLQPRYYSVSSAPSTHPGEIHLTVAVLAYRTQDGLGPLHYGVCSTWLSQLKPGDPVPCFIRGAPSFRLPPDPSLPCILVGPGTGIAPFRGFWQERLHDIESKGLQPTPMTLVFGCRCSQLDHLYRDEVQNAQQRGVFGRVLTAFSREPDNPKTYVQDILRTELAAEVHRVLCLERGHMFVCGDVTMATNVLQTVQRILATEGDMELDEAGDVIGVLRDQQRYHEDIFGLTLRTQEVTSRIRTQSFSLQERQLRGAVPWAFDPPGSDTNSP

Liver = test: Half life in mouse liver microsomes assessed as formation of oxidation product and glucuronide conjugate; type: ADME, Microsome
Outline: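 Mouse liver microsomes run under combined phase I oxidation and phase II glucuronide conjugation; half-life reported in minutes.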

Mus musculus = test: Inhibition of LPS-induced iNOS activation in BALB/c mouse assessed as plasma nitrate levels administered via oral gavage before LPS challenge measured after 6 to 8 hrs using 2,3-diaminonaphthalene by fluorescence assay; type: functional
Outline: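 Male BALB/c mice dosed by oral gavage (90% PEG/5% Tween 80/5% PVP + 0.5% w/v CMC) immediately before LPS (10 mg/kg ip in 0.9% NaCl). Mice killed at 6 h. EDTA plasma analysed for nitrate and drug levels; nitrite measured by DAN fluorescence.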

Cytochrome P450 1A2 [8] = target: T1, Cytochrome P450 1A2; test: Inhibition of human CYP1A2 at >100uM; type: ADME

Chain of Nitric oxide synthase, inducible (P35228 whole entry): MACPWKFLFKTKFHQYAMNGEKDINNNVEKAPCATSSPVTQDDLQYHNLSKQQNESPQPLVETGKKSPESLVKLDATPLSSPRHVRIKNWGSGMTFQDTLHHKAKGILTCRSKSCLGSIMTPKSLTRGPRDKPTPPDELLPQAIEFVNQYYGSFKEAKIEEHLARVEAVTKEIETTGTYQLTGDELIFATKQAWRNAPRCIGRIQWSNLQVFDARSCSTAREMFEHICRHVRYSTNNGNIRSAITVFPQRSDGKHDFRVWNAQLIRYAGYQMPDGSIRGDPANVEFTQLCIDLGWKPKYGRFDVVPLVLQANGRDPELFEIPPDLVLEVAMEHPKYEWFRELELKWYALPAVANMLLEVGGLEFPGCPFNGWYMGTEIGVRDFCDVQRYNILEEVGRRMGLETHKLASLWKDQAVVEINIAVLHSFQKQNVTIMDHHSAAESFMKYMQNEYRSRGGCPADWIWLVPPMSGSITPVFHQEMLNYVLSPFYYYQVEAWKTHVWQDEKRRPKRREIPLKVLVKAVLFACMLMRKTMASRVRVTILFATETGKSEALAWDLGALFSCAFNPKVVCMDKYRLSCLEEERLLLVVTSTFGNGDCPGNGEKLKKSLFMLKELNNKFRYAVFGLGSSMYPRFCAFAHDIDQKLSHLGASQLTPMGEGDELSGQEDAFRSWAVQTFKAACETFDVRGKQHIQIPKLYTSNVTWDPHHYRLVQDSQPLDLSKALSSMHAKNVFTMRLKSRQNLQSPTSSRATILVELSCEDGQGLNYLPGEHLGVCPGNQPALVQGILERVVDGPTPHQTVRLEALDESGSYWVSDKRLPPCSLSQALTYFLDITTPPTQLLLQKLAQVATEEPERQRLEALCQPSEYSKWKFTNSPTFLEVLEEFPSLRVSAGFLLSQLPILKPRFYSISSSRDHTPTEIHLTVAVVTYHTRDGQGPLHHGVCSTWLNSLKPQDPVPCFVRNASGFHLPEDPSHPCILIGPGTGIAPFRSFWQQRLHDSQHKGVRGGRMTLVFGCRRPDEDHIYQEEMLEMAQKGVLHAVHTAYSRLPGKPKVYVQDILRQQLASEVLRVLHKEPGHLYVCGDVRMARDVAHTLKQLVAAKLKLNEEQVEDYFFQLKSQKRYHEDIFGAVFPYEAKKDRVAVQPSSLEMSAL
Chain of Cytochrome P450 2C9 (P11712 whole entry): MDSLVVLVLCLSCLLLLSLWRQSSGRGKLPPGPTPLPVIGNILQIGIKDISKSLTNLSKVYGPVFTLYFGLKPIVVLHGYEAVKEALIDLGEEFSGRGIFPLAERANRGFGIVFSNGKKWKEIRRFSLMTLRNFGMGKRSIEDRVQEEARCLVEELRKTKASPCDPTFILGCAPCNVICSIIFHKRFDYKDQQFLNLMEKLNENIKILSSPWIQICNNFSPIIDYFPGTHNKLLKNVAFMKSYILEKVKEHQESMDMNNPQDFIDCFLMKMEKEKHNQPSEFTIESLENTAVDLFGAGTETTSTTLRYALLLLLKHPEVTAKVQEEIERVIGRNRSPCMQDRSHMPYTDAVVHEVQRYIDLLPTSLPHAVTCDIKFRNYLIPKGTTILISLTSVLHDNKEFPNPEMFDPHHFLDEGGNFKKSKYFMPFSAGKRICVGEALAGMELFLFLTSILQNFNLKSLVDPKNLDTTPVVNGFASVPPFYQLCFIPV
T2 sequence (P10635 whole entry): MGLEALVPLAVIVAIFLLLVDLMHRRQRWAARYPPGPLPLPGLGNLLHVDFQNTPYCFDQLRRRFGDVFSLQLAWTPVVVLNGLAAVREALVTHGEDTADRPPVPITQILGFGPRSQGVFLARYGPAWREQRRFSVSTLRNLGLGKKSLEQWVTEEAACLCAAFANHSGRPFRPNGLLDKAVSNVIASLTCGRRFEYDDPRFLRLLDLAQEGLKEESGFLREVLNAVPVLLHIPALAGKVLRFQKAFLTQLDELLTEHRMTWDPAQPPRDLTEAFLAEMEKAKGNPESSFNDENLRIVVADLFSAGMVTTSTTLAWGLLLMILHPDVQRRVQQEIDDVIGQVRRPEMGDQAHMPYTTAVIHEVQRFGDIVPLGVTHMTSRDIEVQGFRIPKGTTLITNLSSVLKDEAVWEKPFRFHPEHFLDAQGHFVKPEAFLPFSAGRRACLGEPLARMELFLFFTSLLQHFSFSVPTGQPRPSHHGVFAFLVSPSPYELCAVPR
Chain of Nitric oxide synthase 1 (P29475 whole entry): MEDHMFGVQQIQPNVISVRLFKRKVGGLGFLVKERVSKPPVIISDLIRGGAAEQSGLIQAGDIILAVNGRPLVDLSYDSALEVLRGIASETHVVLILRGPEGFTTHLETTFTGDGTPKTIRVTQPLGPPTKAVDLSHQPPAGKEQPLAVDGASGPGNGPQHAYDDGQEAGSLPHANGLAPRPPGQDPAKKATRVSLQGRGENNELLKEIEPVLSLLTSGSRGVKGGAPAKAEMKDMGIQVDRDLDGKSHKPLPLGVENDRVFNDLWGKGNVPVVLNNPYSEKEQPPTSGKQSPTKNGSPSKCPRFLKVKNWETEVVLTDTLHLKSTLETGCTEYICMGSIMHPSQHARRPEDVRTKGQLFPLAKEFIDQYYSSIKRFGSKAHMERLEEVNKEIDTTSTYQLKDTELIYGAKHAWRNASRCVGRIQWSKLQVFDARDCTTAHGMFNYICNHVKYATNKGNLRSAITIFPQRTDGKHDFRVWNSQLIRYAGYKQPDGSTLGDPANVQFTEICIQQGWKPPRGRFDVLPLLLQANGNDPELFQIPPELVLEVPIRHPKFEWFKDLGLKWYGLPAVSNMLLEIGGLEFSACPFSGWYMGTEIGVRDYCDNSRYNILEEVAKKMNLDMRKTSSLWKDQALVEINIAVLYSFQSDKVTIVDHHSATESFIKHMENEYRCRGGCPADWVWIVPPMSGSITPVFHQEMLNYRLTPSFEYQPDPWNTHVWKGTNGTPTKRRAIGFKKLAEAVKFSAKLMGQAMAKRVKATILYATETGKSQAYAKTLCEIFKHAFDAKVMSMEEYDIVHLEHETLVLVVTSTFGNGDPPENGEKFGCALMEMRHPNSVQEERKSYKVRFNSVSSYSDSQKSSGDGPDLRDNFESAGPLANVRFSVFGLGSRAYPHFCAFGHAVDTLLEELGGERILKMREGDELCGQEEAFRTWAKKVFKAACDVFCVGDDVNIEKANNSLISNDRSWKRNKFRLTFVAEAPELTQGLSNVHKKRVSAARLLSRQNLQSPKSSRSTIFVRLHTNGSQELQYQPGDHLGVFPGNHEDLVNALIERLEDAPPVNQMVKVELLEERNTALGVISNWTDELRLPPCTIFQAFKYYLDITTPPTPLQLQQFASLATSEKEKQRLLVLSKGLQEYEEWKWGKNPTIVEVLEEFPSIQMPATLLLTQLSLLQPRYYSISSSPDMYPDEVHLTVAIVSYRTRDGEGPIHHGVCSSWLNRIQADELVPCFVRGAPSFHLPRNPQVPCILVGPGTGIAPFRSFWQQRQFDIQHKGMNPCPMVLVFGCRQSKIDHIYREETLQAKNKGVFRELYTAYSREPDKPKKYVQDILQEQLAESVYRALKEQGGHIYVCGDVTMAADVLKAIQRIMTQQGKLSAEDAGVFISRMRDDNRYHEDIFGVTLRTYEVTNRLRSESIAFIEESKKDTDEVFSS

SMILES	clearance [1] [mL/min/kg]	Vd [2] [L/kg]	Cmax [3] [ng/mL]	pEC50 (Cytochrome P450 1A2 [4])	pEC50 (Cytochrome P450 2D6 [5])	inhibition (INH) (Cytochrome P450 2D6 [6]) [%]	pEC50 (Cytochrome P450 2C9)	pEC50 [7]	pEC50 (Nitric oxide synthase 1)	pEC50 (Nitric oxide synthase 3)	t1/2 (Liver) [h]	inhibition (INH) (Cytochrome P450 1A2 [8]) [%]	ED50 (Mus musculus) [mg/kg]
O=c1cc(Cn2c(C3CC(F)(F)C3)nc3nccnc32)c2cccc(F)c2[nH]1	6.2	0.67	8800	4.46	< 4.00	< 50	4.66	6.66	5.52	< 4.00	> 2		3
CC(C)Cc1nc2ccccc2n1Cc1cc(=O)[nH]c2c(F)c(F)ccc12	12	1.1	8700					6.42	6.16	< 4.00	1.83		
O=c1cc(Cn2c(C3CCC3)nc3nccnc32)c2cccc(F)c2[nH]1	5.9	0.47		< 4.00	< 4.00	< 50	< 4.22	6.72	5.34	4.59	> 2	< 50	1.5

Stronger by pEC50 [7], values ahead:

clearance [1] [mL/min/kg]	Vd [2] [L/kg]	Cmax [3] [ng/mL]	pEC50 (Cytochrome P450 1A2 [4])	pEC50 (Cytochrome P450 2D6 [5])	inhibition (INH) (Cytochrome P450 2D6 [6]) [%]	pEC50 (Cytochrome P450 2C9)	pEC50 [7]	pEC50 (Nitric oxide synthase 1)	pEC50 (Nitric oxide synthase 3)	t1/2 (Liver) [h]	inhibition (INH) (Cytochrome P450 1A2 [8]) [%]	SMILES	ED50 (Mus musculus) [mg/kg]
4.5	0.39	15000	< 4.00	< 4.00	< 50	< 4.22	7.04	6.52	4.78	> 2	< 50	O=c1cc(Cn2c(C3CCC3)nc3nccnc32)c2ccc(F)c(F)c2[nH]1	1
6.1	6.8		< 4.00	< 4.00	< 50	4.54	7.06	6.52	4.41	0.783	< 50	CC(C)Cc1nc2nccnc2n1Cc1cc(=O)[nH]c2c(F)c(F)ccc12	0.5

— ChEMBL document CHEMBL1800057, “Discovery of dual inducible/neuronal nitric oxide synthase (iNOS/nNOS) inhibitor development candidate 4-((2-cyclobutyl-1H-imidazo[4,5-b]pyrazin-1-yl)methyl)-7,8-difluoroquinolin-2(1H)-one (KD7332) part 2: identification of a novel, potent, and selective series of benzimidazole-quinolinone …” (J Med Chem, 2010)
